How the values were obtained:
E-selectin = target: T1, E-selectin (Homo sapiens, UniProt P16581); assay: Inhibition of human E-selectin after 2 hrs
T1 sequence (P16581 whole entry): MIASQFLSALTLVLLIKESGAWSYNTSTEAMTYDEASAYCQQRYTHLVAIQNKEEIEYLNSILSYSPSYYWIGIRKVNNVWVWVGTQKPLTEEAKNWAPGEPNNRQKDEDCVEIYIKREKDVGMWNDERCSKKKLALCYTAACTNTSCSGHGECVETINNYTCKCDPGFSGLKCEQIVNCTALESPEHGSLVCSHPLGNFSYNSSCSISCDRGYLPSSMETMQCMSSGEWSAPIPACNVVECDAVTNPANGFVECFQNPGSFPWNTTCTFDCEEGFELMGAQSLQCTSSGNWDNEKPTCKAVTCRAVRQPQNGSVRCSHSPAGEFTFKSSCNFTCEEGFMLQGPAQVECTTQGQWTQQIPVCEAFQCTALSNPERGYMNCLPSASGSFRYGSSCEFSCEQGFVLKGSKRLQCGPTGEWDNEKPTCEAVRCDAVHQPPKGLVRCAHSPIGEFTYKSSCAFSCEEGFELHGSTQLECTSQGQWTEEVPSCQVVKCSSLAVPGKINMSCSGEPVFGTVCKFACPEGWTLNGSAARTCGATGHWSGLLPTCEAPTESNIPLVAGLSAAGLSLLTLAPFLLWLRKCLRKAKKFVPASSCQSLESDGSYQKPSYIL
Summary of the method: (§1)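 Biotinylated sLeX-tyrosine sulfate polyacrylamide complexed with streptavidin-peroxidase added with compound at varying concentrations (HEPES pH 7.4, 1 mM CaCl2, 1% DMSO), 2 h 37 °C. TMB read-out, OD 450 vs 620 nm.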

P-selectin = target: T2, P-selectin (Homo sapiens, UniProt P16109); assay: Inhibition of human P-selectin after 2 hrs; summary of the method: as §1
T2 sequence (P16109 whole entry): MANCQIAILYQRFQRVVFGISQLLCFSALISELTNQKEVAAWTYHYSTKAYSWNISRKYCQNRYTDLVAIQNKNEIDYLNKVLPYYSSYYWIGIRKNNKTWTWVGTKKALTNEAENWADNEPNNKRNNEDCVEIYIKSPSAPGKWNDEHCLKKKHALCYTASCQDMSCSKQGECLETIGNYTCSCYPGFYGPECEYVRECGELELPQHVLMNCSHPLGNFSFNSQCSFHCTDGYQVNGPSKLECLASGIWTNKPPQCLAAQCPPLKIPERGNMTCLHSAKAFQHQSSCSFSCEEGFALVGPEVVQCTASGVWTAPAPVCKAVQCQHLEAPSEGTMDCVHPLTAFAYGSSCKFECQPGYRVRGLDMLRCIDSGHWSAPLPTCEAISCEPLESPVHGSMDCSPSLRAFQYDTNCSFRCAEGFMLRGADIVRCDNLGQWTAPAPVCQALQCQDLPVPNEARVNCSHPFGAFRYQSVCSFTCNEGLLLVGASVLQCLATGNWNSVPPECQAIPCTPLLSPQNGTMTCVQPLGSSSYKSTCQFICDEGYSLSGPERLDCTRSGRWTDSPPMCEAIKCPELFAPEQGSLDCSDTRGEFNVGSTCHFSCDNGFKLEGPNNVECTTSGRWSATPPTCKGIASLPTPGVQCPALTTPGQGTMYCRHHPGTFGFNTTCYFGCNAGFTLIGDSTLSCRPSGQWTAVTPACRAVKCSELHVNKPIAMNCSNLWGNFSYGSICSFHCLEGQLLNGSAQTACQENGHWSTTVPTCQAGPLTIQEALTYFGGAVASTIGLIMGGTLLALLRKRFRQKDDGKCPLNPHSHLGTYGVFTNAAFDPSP

L-selectin = target: T3, L-selectin (Homo sapiens, UniProt P14151); assay: Inhibition of human L-selectin after 2 hrs; summary of the method: as §1
T3 sequence (P14151 whole entry): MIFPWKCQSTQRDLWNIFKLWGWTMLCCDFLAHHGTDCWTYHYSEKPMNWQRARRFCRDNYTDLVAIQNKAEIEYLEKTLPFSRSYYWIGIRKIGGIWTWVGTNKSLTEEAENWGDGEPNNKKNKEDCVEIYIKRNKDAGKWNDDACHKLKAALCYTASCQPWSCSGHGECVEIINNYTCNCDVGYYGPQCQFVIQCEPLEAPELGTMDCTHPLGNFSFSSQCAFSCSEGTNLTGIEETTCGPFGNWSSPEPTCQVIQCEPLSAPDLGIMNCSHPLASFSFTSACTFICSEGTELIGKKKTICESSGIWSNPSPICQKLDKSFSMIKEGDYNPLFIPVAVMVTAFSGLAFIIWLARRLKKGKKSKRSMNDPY

HL-60 [1] = assay: Inhibition of attachment of HL60 cells to E-selectin at 109 uM after 5 mins; assay type: functional; conditions: Homo sapiens, HL-60, 5 min
Summary of the method: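 Dishes coated with E- or P-selectin/Fc chimera, blocked with BSA, mounted in a parallel flow chamber run recirculating; HL-60 cells at 2.4 million/mL final. Cells attached after 5 min continuous flow at calculated shear 1 dyn/cm², with 109 µM compound or DMSO vehicle, counted in five low power fields. Mean inhibition as % of vehicle control from mean cells/field of at least two independent experiments.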

HL-60 [2] = assay: Inhibition of attachment of HL60 cells to P-selectin at 109 uM after 5 mins; assay type: functional; conditions: Homo sapiens, HL-60, 5 min
Summary of the method: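 Dishes coated with E- or P-selectin/Fc chimera, blocked with BSA, mounted in a parallel flow chamber run recirculating; HL-60 cells at 2.4 million/mL final. Mean inhibition as % of vehicle control from mean cells/field of at least two independent experiments.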

Row | SMILES | IC50 (E-selectin) [µM] | IC50 (P-selectin) [µM] | IC50 (L-selectin) [µM] | inhibition at 109 µM (HL-60 [1]) [%] | inhibition at 109 µM (HL-60 [2]) [%]
1 | O=C(CCc1cc(O)c(O)c(O)c1)N[C@H]1CC[C@H](C(=O)O)CC1 | 3.1 | 3.4 | 5.7 |  | 
2 | O=C(O)Cc1ccc(-c2cccc(NC(=O)c3cccc(-c4ccc(O)c(O)c4O)c3)c2)s1 | 15.7 | 0.74 | 1.1 | 58 | 93
3 | O=C(O)Cc1ccc(-c2ccccc2NC(=O)/C=C/c2ccc(O)c(O)c2O)s1 | 57.2 | 3.4 | 4.3 |  | 56
4 | O=C(O)c1cc(O)c(O)c(O)c1 [GALLIC ACID] | > 500 | 19.1 | 27.6 |  | 
5 | O=C(O)Cc1cccc(-c2ccccc2OC(=O)c2cc(O)c(O)c(O)c2)c1 | > 500 | 0.87 | 1.5 | 16 | 35
6 | O=C(O)Cc1ccc(-c2ccccc2NC(=O)CCc2ccc(O)c(O)c2O)s1 | > 500 | 28.6 | 85.8 |  | 
7 | O=C(O)Cc1cccc(-c2ccccc2NC(=O)Cc2cc(O)c(O)c(O)c2)c1 |  |  |  | 18 | 22
8 | O=C(O)Cc1ccc(-c2ccccc2NC(=O)c2ccc(-c3ccc(O)c(O)c3O)cc2)s1 | 48 | 1.1 | 1.6 | 33 | 58
9 | O=C(O)Cc1ccc(-c2ccccc2NC(=O)Cc2ccc(O)c(O)c2O)s1 | > 500 |  |  | 26 | 
10 | O=C(O)Cc1cccc(NC(=O)Cc2cc(O)c(O)c(O)c2)c1 |  |  | > 500 | 27 | 
11 | O=C(O)Cc1ccc(-c2ccccc2NC(=O)c2ccccc2-c2cc(O)c(O)c(O)c2)s1 | 114 | 212 | 244 |  | 25
12 | Cc1c(NC(=O)Cc2cc(O)c(O)c(O)c2)cccc1C(=O)O |  | > 500 | > 500 | 19 | 
13 | O=C(O)Cc1ccc(-c2ccccc2NC(=O)Cc2cccc(-c3ccc(O)c(O)c3O)c2)s1 | > 500 | 3.6 | 9.7 |  | 58
14 | Cc1cc(O)c(O)c(O)c1 | 31.7 | 31.8 | 38.5 |  | 
15 | O=C(O)Cc1ccc(-c2ccccc2NC(=O)c2cccc(-c3cc(O)c(O)c(O)c3)c2)s1 | > 500 | 21.8 | 37.6 | 32 | 45
16 | O=C(O)Cc1cccc(-c2cc(CCCCCCc3ccc(O[C@H]4O[C@H](CO)[C@@H](O)[C@H](O)[C@@H]4O)c(-c4cccc(CC(=O)O)c4)c3)ccc2O[C@H]2O[C@H](CO)[C@@H](O)[C@H](O)[C@@H]2O)c1 [BIMOSIAMOSE] |  |  | > 500 | 28 | 50
17 | CC(=O)N[C@H]1[C@H]([C@H](O)[C@H](O)CO)O[C@@](O[C@H]2[C@@H](O)[C@@H](CO)O[C@@H](O[C@@H]([C@H](O[C@@H]3O[C@@H](C)[C@@H](O)[C@@H](O)[C@@H]3O)[C@H](C=O)NC(C)=O)[C@H](O)CO)[C@@H]2O)(C(=O)O)C[C@@H]1O [SIALYL LEWIS X] | 134 | > 4000 | > 4000 | 32 | 
18 | O=C(CCc1cc(O)c(O)c(O)c1)NCc1ccc(C(=O)O)cc1 |  |  |  | 21 | 21

Row | SMILES | IC50 (E-selectin) [µM] | IC50 (P-selectin) [µM] | IC50 (L-selectin) [µM] | inhibition at 109 µM (HL-60 [1]) [%] | inhibition at 109 µM (HL-60 [2]) [%]
19 | O=C(CCc1cc(O)c(O)c(O)c1)Nc1cccc(C(=O)O)c1 | 18.7 | 19.6 | 46.6 |  | 
20 | O=C(O)Cc1ccc(-c2ccccc2NC(=O)c2cccc(-c3ccc(O)c(O)c3O)c2)s1 |  |  |  | 61 | 55
21 | O=C(O)c1ccc(O)c(O)c1O | > 500 |  | 15.2 |  | 
22 | O=C(Cc1cc(O)c(O)c(O)c1)NCc1ccc(C(=O)O)cc1 |  |  |  | 16 | 20
23 | O=C(Nc1ccccc1-c1ccc(C(=O)O)s1)c1cccc(-c2ccc(O)c(O)c2O)c1 | 61.4 | 1.2 | 1.6 | 53 | 98
24 | O=C(O)Cc1cccc(-c2ccccc2NC(=O)CCCNC(=O)c2cc(O)c(O)c(O)c2)c1 | > 500 | 57.2 | 154 | 29 | 
25 | Cc1ccc(C(=O)O)cc1NC(=O)Cc1cc(O)c(O)c(O)c1 | > 500 | 42.8 | 64.5 | 22 | 24
26 | O=C(O)Cc1ccc(-c2ccccc2NC(=O)Cc2cc(O)c(O)c(O)c2)s1 | 3.3 | 2.4 | 3.1 | 35 | 11
27 | O=C(O)Cc1ccc(-c2ccc(NC(=O)c3cccc(-c4ccc(O)c(O)c4O)c3)cc2)s1 | 9.7 | 0.57 | 0.79 | 47 | 83
28 | O=C(O)Cc1ccc(-c2ccccc2NC(=O)/C=C/c2cc(O)c(O)c(O)c2)s1 | 48.6 | 19.5 | 21.3 | 28 | 23
29 | O=C(O)Cc1ccc(-c2ccccc2NC(=O)CCc2cc(O)c(O)c(O)c2)s1 | 41.9 | 10.2 | 13.6 | 35 | 11
30 | Cc1ccc(C(=O)O)cc1NC(=O)CCc1cc(O)c(O)c(O)c1 |  | 2.9 | 4.2 |  | 
31 | O=C(O)Cc1cccc(-c2ccccc2NC(=O)CCc2cc(O)c(O)c(O)c2)c1 | 85.4 | 43.2 | 64.9 | 20 | 22
32 | O=C(O)Cc1cccc(NC(=O)CCc2cc(O)c(O)c(O)c2)c1 |  |  |  | 19 | 
33 | O=C(O)Cc1ccc(-c2ccccc2NC(=O)CCCc2ccc(O)c(O)c2O)s1 | > 500 | 24.8 | 41.7 | 26 | 47
34 | O=C(O)Cc1cccc(-c2ccccc2O[C@H]2O[C@H](CO)[C@@H](O)[C@H](O)[C@@H]2O)c1 | > 500 | > 500 | > 500 | 34 | 
35 | O=C(O)Cc1ccc(-c2ccccc2NC(=O)CCCc2cc(O)c(O)c(O)c2)s1 | 52.4 | 53.9 | 105 |  | 
